Assay results of several laboratories.
Each line is one published result; the experiments were not run side by side.
KIT: Mast/stem cell growth factor receptor Kit (KIT, Homo sapiens, UniProt P10721)

SMILES	target	effect on	mode	method	endpoint	result
COc1ccc2c(Oc3ccc4c(C(=O)Nc5ccccc5N)cccc4c3)ccnc2c1	KIT	enzyme activity	inhibitor		IC50	4 nM
CCN1CCN(Cc2ccc(C(=O)Nc3ccc(C)c(Oc4ccc5c(c4)CC(=O)N5)c3)cc2C(F)(F)F)CC1	KIT	enzyme activity	inhibitor		IC50	> 10000 nM
Cc1ccc(NC(=O)c2ccc(CN3CCS(=N)(=O)CC3)cc2)cc1Nc1nccc(-c2cccnc2)n1	KIT	binding		competition with immobilised ligand	Kd	11 nM
CN(C)c1ccc(C=C2C(=O)Nc3ccccc32)cc1	KIT	enzyme activity	inhibitor	radiometric	IC50	84 nM
C=CC(=O)Nc1cccc(CN2C(=O)N(c3c(Cl)c(OC)cc(OC)c3Cl)Cc3cnc(NCCCCN(CC)CC)nc32)c1	KIT	binding		competition with immobilised ligand	Kd	420 nM
Cc1cnc(-c2ccc(-c3ccc(NC(=O)Nc4c(F)cc(F)cc4F)cc3F)c3c2C(=O)NC3)[nH]1	KIT	enzyme activity	inhibitor		IC50	29.8 nM
CNC(=O)c1cc2c(Oc3ccc(NC(=O)C4(C(=O)Nc5ccc(F)cc5)CC4)cc3)ccnc2cc1OC	Mast/stem cell growth factor receptor Kit (KIT, Homo sapiens, UniProt P10721, V560G)	enzyme activity	inhibitor	radiometric	IC50	15 nM
CN1CCN(c2ccc(Nc3ncc4cc(C#N)c(=O)n(C5CCCC5)c4n3)cc2)CC1	KIT	enzyme activity	inhibitor		IC50	42 nM
